A value given as a limit tells only on which side of the number the result lay.

This is an account of results in PMC8741576 (Molecular Diversity, 2022).

For series [1], the system named is Capan-1 pancreatic adenocarcinoma cells. Kind of series: Antiproliferative screening, MTS cell viability assay. Type of series: cell-based. The following applies: Homo sapiens, CAPAN-1, 72 h, read-out: IC50 Capan-1. (In general: Formazan colour is commonly taken as a measure of viable cells.)
The nature of series [2]: Cytotoxicity in MT-4 cell culture. Conditions: human, MT-4 cells. Type of series: cell-based.
Series [3] has as its system LN-229 glioblastoma cells. Kind of series: Antiproliferative screening, MTS cell viability assay. The format is cell-based. The following applies: Homo sapiens, LN-229, 72 h, read-out: IC50 LN-229.
For series [4], the system named is HCT-116 colorectal carcinoma cells. The series is described as above. The following applies: Homo sapiens, HCT-116, 72 h, read-out: IC50 HCT-116. The format is cell-based.
The next series relates to HIV-1 NL4.3. Kind of series: Antiretroviral assay in MT-4 cells, cytopathic effect. Type of series: cell-based. The following applies: MT-4 cell culture. The procedure, abridged: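 MT-4 cells (1 × 10^6 cells/mL) were pre-incubated with test compound for 30 min at 37 °C. HIV-1 NL4.3 or HIV-2 ROD was then added according to the CCID50 of the viral stock. Cytopathic effect was scored microscopically 5 days post-infection. […] SI was taken as the CC50/EC50 ratio.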

For series [5], the system named is Z-138 non-Hodgkin lymphoma cells. Kind of series: Antiproliferative screening, IncuCyte cell growth. The format is cell-based. Conditions: Homo sapiens, Z-138, 72 h, read-out: IC50 Z-138.
The test system of series [6] is HEL 299 normal human lung fibroblasts. Kind of series: Antiproliferative screening on noncancerous cells. The following applies: for IC50: Homo sapiens, HEL 299, read-out: IC50 HEL 299; for Cytotoxicity against noncancerous cells in words: HEL 299.
The test system of series [7] is NCI-H460 lung carcinoma cells. Kind of series: Antiproliferative screening, MTS cell viability assay. The format is cell-based. Conditions: Homo sapiens, NCI-H460, 72 h, read-out: IC50 NCI-H460.
Series [8] has as its system DND-41 acute lymphoblastic leukemia cells. Kind of series: Antiproliferative screening, IncuCyte cell growth. The format is cell-based. Conditions: Homo sapiens, DND41, 72 h, read-out: IC50 DND-41.
Series [9] concerns HL-60 acute myeloid leukemia cells. Kind of series: Antiproliferative screening, IncuCyte cell growth. Type of series: cell-based. Conditions: Homo sapiens, HL-60, 72 h, read-out: IC50 HL-60.
Series [10] has as its system K-562 chronic myeloid leukemia cells. The experiment in a line: Antiproliferative screening, IncuCyte cell growth. The format is cell-based. Conditions: Homo sapiens, K562, 72 h, read-out: IC50 K-562.
The next series can be described thus: in vitro. The following applies: human.
A further series deals with human coronavirus 229E. Conditions: HEL cell culture.
A further series relates to human coronavirus OC43. Kind of series: Antiviral assay, virus-induced cytopathic effect, MTS, HEL cells. Type of series: cell-based. The following applies: HEL cell culture. For orientation: Cytopathic effects are the visible damage that an infection or toxin causes in cultured cells.

Take `COc1cc(NC(C)CCCNC(=O)c2cc(Br)ccc2N)c2ncccc2c1` (stereo not shown) [Compound 16, 2-Amino-5-bromo-N-{4-[(6-methoxyquinolin-8-yl)amino]pentyl}benzamide]: the IC50 in series [1], in [3], in [4], in [5], in [6] and in [7] was more than 100 µM in each case. Also, the IC50 in series [8], in series [9] and in series [10] was more than 100 µM each time. In [2], this compound came in with a CC50 at 5 days of 56.4 ± 1.6 µM. Also, the “SI, selectivity index (CC50 to EC50 ratio) HIV-1 NL4.3” value in the series on HIV-1 NL4.3 came out at 4.0.

For `CC(C)(C)OC(=O)Nc1cc(Cl)ccc1C(=O)NCCCCNc1ccnc2cc(Cl)ccc12` [Compound 2, tert-Butyl {5-chloro-2-[[4-[(7-chloroquinolin-4-yl)amino]butyl]carbamoyl]phenyl}carbamate], the IC50 (usually the concentration at which inhibition is half-maximal) in series [1] is 20.4 ± 9 µM; in series [3], 30.1 ± 2.1 µM; in [4] it was 32.4 ± 20 µM; in series [5], 28.6 ± 14.6 µM; in series [6] it was more than 100 µM; in [7] it was 21.2 ± 10 µM. In addition, the IC50 was 46.2 ± 1.9 µM in series [8], 41.5 ± 17 µM in series [9] and 54.5 ± 18.5 µM in series [10]. In addition, the “Cytotoxicity against noncancerous cells in words” value in series [6] is listed as “no cytotoxicity against noncancerous cells”.

`Cc1nc(CNC(=O)c2ccccc2N)cc2c1[nH]c1ccccc12` [Compound 17, 2-Amino-N-[(1-methyl-9H-pyrido[3,4-b]indol-3-yl)methyl]benzamide]: the IC50 worked out at 31.4 ± 1.9 µM in series [1]; 41 ± 0.3 µM in series [3]; 48.4 ± 3.8 µM in [4]; 35.1 ± 4.5 µM in series [5]; 32.8 ± 3.3 µM in series [6]; 54.8 ± 5.9 µM in series [7]. The IC50 in [8] was found to be 61.5 ± 2.1 µM; in series [9], 44 ± 8.4 µM; in series [10], 52 ± 5.3 µM.

For the compound `COc1cc(NC(C)CCCNC(=O)c2cc(Br)ccc2NC(=O)OC(C)(C)C)c2ncccc2c1` (stereo not shown) [Compound 6, tert-Butyl {4-bromo-2-[[4-[(6-methoxyquinolin-8-yl)amino]pentyl]carbamoyl]phenyl}carbamate], the half-inhibitory concentration (IC50) in series [1], in series [3], in [4], in [5], in [6] and in series [7] was more than 100 µM in each case. Also, the IC50 in series [8], in series [9] and in [10] was more than 100 µM throughout.

As for `Cc1nc(CNC(=O)c2ccc(Cl)cc2NC(=O)OC(C)(C)C)cc2c1[nH]c1ccccc12` [Compound 8, tert-Butyl {5-chloro-2-[[(1-methyl-9H-pyrido[3,4-b]indol-3-yl)methyl]carbamoyl]phenyl}carbamate], the IC50 in series [1] came out at 6.5 ± 2.9 µM; in series [3] it was 20.8 ± 13.8 µM; in series [4], 28.9 ± 24.1 µM; in series [5] it was 8.2 ± 1.9 µM; in series [6] it was 7.1 ± 1.8 µM; in series [7] it was 8.3 ± 4.3 µM. The IC50 in series [8] amounted to 32.1 ± 20.8 µM; in series [9], 6.7 ± 0.2 µM; in [10], 29.1 ± 21.3 µM.

`N#C[C@@]1(c2ccc3c(N)ncnn23)O[C@H](CO)[C@@H](O)[C@H]1O` [GS-441524] displayed a CC50 in “in vitro” of more than 100 µM.

Take `COc1cc(NC(C)CCCNC(=O)c2ccccc2N)c2ncccc2c1` (stereo not shown) [Compound 14, 2-Amino-N-{4-[(6-methoxyquinolin-8-yl)amino]pentyl}benzamide]: the IC50 is more than 100 µM in [1]; more than 100 µM in series [3]; more than 100 µM in series [4]; more than 100 µM in [5]; more than 100 µM in [6]; 76.7 ± 25 µM in [7]. For the same compound, the IC50 in series [8], in [9] and in series [10] was more than 100 µM in each case. For the same compound, in [2], the CC50 at 5 days is 78.2 ± 9.3 µM. Further, in the series with HIV-1 NL4.3, the “SI, selectivity index (CC50 to EC50 ratio) HIV-1 NL4.3” value is 8.4.

With `Cc1nc(CNC(=O)c2cc(Br)ccc2NC(=O)OC(C)(C)C)cc2c1[nH]c1ccccc12` [Compound 9, tert-Butyl {4-bromo-2-[[(1-methyl-9H-pyrido[3,4-b]indol-3-yl)methyl]carbamoyl]phenyl}carbamate], the IC50 worked out at 5.8 ± 3 µM in series [1]; 8.3 ± 3.1 µM in series [3]; 32.9 ± 7.9 µM in [4]; 4.1 ± 1.8 µM in [5]; 7.5 ± 1 µM in series [6]; 3.2 ± 1.8 µM in [7]. For the same compound, the IC50 worked out at 12.5 ± 6.9 µM in series [8], 10.8 ± 3.3 µM in series [9] and 63.1 ± 36.9 µM in series [10].

In turn, `CCC(CC)COC(=O)[C@H](C)N[P@](=O)(OC[C@H]1O[C@@](C#N)(c2ccc3c(N)ncnn23)[C@H](O)[C@@H]1O)Oc1ccccc1` [Remdesivir, remdesivir, reference compound] returned a CC50 in “in vitro” of more than 10 µM. The “SI, selectivity index (CC50 to EC50 ratio) 229E” value in the series with human coronavirus 229E is given as more than 160. Moreover, in the series on human coronavirus OC43, the “SI, selectivity index (CC50 to EC50 ratio) OC43” value is more than 250.

For `O=C(NCCCCNc1ccnc2ccccc12)c1ccccc1NCc1ccccc1` [Compound 10, 2-(Benzylamino)-N-[4-(quinolin-4-ylamino)butyl]benzamide], the IC50 in [1] came out at 4.2 ± 3.4 µM; in [3], 3 ± 2 µM; in series [4] it was 7.4 ± 1.5 µM; in [5], 4.6 ± 2 µM; in series [6], 33.6 ± 15.6 µM; in series [7] it was 2.2 ± 0.8 µM. In addition, the values for the IC50 in series [8], in series [9] and in series [10] were 8 ± 3.2 µM, 14.9 ± 7.3 µM and 5.9 ± 3.5 µM, respectively. In “in vitro”, this compound registered a CC50 of 5.6 ± 3 µM. In the series with human coronavirus 229E, the “SI, selectivity index (CC50 to EC50 ratio) 229E” value is more than 7.

For `COc1cc(NC(C)CCCNC(=O)c2ccccc2NCc2ccccc2)c2ncccc2c1` (stereo not shown) [Compound 4, 2-(Benzylamino)-N-{4-[(6-methoxyquinolin-8-yl)amino]pentyl}benzamide], the IC50 in series [1], in series [3], in series [4], in series [5], in series [6] and in series [7] was more than 100 µM in each case. Also, the concentration for half-maximal inhibition (IC50) in series [8], in [9] and in [10] was more than 100 µM each time.

As to `CC(C)(C)OC(=O)Nc1ccc(Br)cc1C(=O)NCCCCNc1ccnc2cc(Cl)ccc12` [Compound 3, tert-Butyl {4-bromo-2-[[4-[(7-chloroquinolin-4-yl)amino]butyl]carbamoyl]phenyl}carbamate], the IC50 was 40.6 ± 4.2 µM in [1]; 48.4 ± 20 µM in series [3]; 66.1 ± 30 µM in series [4]; 55.2 ± 9.2 µM in series [5]; more than 100 µM in [6]; 69.3 ± 30.7 µM in series [7]. Further, the IC50 in series [8] is 51.3 ± 4.4 µM; in series [9], 60.5 ± 17 µM; in series [10], 51.2 ± 9.3 µM. Moreover, the “Cytotoxicity against noncancerous cells in words” value in series [6] is reported as “no cytotoxicity against noncancerous cells”.

On to `Nc1ccccc1C(=O)NCCCCNc1ccnc2ccccc12` [Compound 11, 2-Amino-N-[4-(quinolin-4-ylamino)butyl]benzamide], for which the IC50 in series [1] came out at 62.2 ± 9.7 µM; in series [3] it was 39.7 ± 4.4 µM; in series [4] it was 45.4 ± 4.9 µM; in [5] it was 31.2 ± 1.1 µM; in series [6], 41.6 ± 1.2 µM; in [7], 87.4 ± 12.6 µM. The IC50 in series [8] came to 59.6 ± 1.7 µM; in series [9] it was 44.7 ± 11 µM; in series [10] it was 18.7 ± 6.7 µM. In “in vitro”, this compound returned a CC50 of 46.3 ± 1.2 µM. The “SI, selectivity index (CC50 to EC50 ratio) 229E” value in the series with human coronavirus 229E was 6.0.

For `Cc1nc(CN)cc2c1[nH]c1ccccc12` [HA, (1-methyl-9H-pyrido[3,4-b]indol-3-yl)methanamine, reference compound], the IC50 is 68.6 ± 3.4 µM in series [1]; more than 100 µM in series [3]; more than 100 µM in series [4]; 57.4 ± 32.6 µM in series [5]; more than 100 µM in series [6]; 85.1 ± 14.8 µM in series [7]. Further, the IC50 in series [8], in series [9] and in series [10] was more than 100 µM throughout. Besides, the CC50 in “in vitro” was more than 100 µM. In addition, in series [2], the CC50 at 5 days amounted to 22.3 ± 4.9 µM.

As to `O=C(NCCCCNc1ccnc2cc(Cl)ccc12)c1ccccc1NCc1ccccc1` [Compound 1, 2-(Benzylamino)-N-{4-[(7-chloroquinolin-4-yl)amino]butyl}benzamide], the IC50 is 57.6 ± 14.6 µM in [1]; 53.5 ± 12.2 µM in series [3]; more than 100 µM in series [4]; more than 100 µM in [5]; 8 ± 4.4 µM in [6]; more than 100 µM in series [7]. Besides, the IC50 in [8] is more than 100 µM; in [9] it was more than 100 µM; in series [10], 55.7 ± 10 µM.
